Target: wild type XIAP‐BIR1 (Homo sapiens, UniProt P98170)
Assay: MicroScale Thermophoresis
Assay type: binding
In short: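 Human XIAP-BIR1 domain (wild type, or R62S, D71A, R82S or V86E point mutant made by site-directed mutagenesis), expressed from pET28b and purified. Lysines were covalently dye-labelled, and protein was held at 100 nM. Test compound was added as a two-fold series, final 30 nM–1.0 mM or 300 nM–10 mM. Assay at 24 °C in 50 mM Tris-HCl pH 8, 200 mM NaCl, 10 % glycerol, 10 mM DTT, 0.05 % Tween20, with 20 % LED and medium MST power. Kd was fitted from unbound/bound response values.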

wild type XIAP‐BIR1, sequence (P98170 10-99 limits assumed): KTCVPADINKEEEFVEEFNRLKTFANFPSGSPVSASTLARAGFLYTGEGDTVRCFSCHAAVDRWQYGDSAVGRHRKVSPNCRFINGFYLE

Kd: 612 ± 109 µM
Structure (SMILES): Cc1ccc(C(=O)Nc2ccc(S(=O)(=O)O)c3cc(S(=O)(=O)O)cc(S(=O)(=O)O)c23)cc1NC(=O)c1cccc(NC(=O)Nc2cccc(C(=O)Nc3cc(C(=O)Nc4ccc(S(=O)(=O)O)c5cc(S(=O)(=O)O)cc(S(=O)(=O)O)c45)ccc3C)c2)c1 [Suramin]
